Rows were chosen to be rich in hits. Some 2.9% of all compounds tested hit in one or more screens of this group.
TRPC4 act – activators of mouse TRPC4 channel, primary screen, Fluo4 calcium, HEK293 TRPC4beta/mu-opioid cells; B-score at 10 µM; Fluo4 calcium fluorescence; active compounds read high; 0.49% of 310,000 active; AID 2237, 2010;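 active = B-score above 5 SD of library B-scores, and initial fluorescence ratio not above library mean plus 5 SD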;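 also: positive B-score marks a calcium rise read as TRPC4 activation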
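Assay system – TRPC4beta and mu-opioid receptor HEK293 stable cells · Measured by – Fluo4 fluorescence, kinetic · Schedule – dye loading 45 min room temperature, 110 s kinetic read · Read-out – B-scored integrated calcium fluorescence ratio · Controls – buffer and maximal DAMGO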
TRPC4 potent – positive allosteric modulators of TRPC4, primary screen, cell-based, mouse TRPC4beta, HEK293 mu-opioid, Fluo-4 calcium. Short transient receptor potential channel 4 (Mus musculus), Q9QUQ5. DAMGO EC20, Fluo-4 Ca2+ flux; active compounds read high. B-score at 10 µM. 0.42% of 310,000 active;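 active = B-score of calcium response area above 5 SD of library B-scores, with initial fluorescence ratio within 5 SD of library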;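 also: B-score of integrated fluorescence ratio over time as area under calcium response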
Kir21 inh – inhibitors of mouse Kir2.1 inward-rectifier potassium channel | Inward rectifier potassium channel 2 (Mus musculus), P35561 | HEK293-Kir2.1, FluxOR thallium flux fluorescence; active compounds read low | B-score at 10 µM | 0.85% of 310,000 active | AID 1672, 2009;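 active = fluorescence ratio B-score at or below minus 3 SD of library scores, with starting-brightness B-score within 2 SD, cut at about -4.2 in these data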;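 also: channel flux triggered by added potassium and thallium sulfate stimulus; B-score of peak minus minimum fluorescence over baseline after thallium stimulus; more negative B-score means stronger Kir2.1 block with less thallium influx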
Target sequence (P35561 whole entry, looked up): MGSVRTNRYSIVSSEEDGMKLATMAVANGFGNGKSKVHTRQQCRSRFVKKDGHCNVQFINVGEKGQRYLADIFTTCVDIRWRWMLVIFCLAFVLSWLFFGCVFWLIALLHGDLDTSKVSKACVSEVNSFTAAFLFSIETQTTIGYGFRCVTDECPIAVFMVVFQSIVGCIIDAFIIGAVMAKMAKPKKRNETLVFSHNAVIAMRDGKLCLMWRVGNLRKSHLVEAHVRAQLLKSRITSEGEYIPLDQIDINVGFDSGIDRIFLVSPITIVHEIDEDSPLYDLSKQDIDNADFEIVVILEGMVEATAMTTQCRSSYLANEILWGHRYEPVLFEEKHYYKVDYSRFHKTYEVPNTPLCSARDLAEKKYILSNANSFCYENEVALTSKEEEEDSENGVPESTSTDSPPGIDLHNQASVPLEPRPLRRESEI
TRPC4 block – inhibitors of mouse TRPC4 channel, primary screen, Fluo4 calcium, HEK293 TRPC4beta/mu-opioid cells; DAMGO-evoked Fluo4 calcium flux; active compounds read low; AID 2247, 2010; B-score at 10 µM; 0.39% of 300,000 active; Short transient receptor potential channel 4 (Mus musculus), Q9QUQ5;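 active = B-score over 3 SD under the library average, no early fluorescence shift, positive overall ratio signal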
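material = TRPC4beta/mu-opioid receptor HEK293 cell line | probe or stimulus = sequential submaximal and maximal DAMGO stimulation | compound dosing = one concentration per compound | measured by = Fluo4 Ca2+ flux fluorescence | evaluation = integrated fluorescence ratio relative to baseline, converted to per-well B score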
TRPC6 act – mouse TRPC6 channel activators, primary screen, cell-based, HEK293, membrane potential dye. Short transient receptor potential channel 6 (Mus musculus), Q61143. HEK293-TRPC6 membrane potential dye fluorescence; active compounds read high. B-score at 10 µM. 0.13% of 310,000 active. AID 2550, 2010;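 active = B-score of the integrated fluorescence ratio above library mean plus 3 SD, and starting fluorescence ratio within library mean plus 5 SD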;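 also: higher score means more depolarization so channel activation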
TRPC6 inh – mouse TRPC6 channel inhibitors, primary screen, cell-based, HEK293, membrane potential dye | B-score at 10 µM | ACh-evoked depolarization; active compounds read low | 1.1% of 310,000 active | AID 2553, 2010 | Short transient receptor potential channel 6 (Mus musculus), Q61143;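 active = B-score under library mean minus 3 SD, initial fluorescence not abnormally high, positive integrated signal ratio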;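 also: B-score derived from integrated fluorescence ratio over the kinetic read; more negative B-score means stronger inhibition of depolarization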
The depositor's hits bear a star; i = inactive.

SMILES	TRPC4 act	TRPC4 potent	Kir21 inh	TRPC4 block	TRPC6 act	TRPC6 inh
COc1ccc(CNCCc2ccccc2F)c(OC)c1C	i	i	-5.5*	i	i	i
CN(C)CC#CCn1c2ccccc2c2ccccc21	i	i	-5.6*	i	i	i
N[C@@H](Cc1c[nH]c2ccccc12)c1nnc(SCc2ccc(Cl)cc2)o1	i	i	-5.2*	i	i	i
CN1CCN(C(=O)COc2ccc(S(=O)(=O)NC3CCCCC3)cc2Cl)CC1	i	i	0.85	i	i	i
O=C1C2CCCN2C(c2ccncc2)N1c1ccc(Cl)c(Cl)c1 (stereo not given)	i	11*	0	i	i	i
O=C(Cc1ccccc1)N1CCN(Cc2cccc(Br)c2)CC1	i	i	-1.2	-5*	i	i
COc1ccc(Br)cc1CN1CCN(C(=O)Cc2ccccc2)CC1	i	i	-3.2	-6*	i	i
C=CCn1c(O)c(N=Nc2c(C)n(C)n(-c3ccccc3)c2=O)c(=O)[nH]c1=S	45*	i	-0.33	i	i	i
O=C(c1cccc2ccccc12)C1CCCN(Cc2ccon2)C1 (stereo not given)	i	i	-2.2	i	i	i
COc1cccc(CNCCc2c[nH]c3ccccc23)c1	i	i	-0.08	i	i	i
COc1ccc(C2CN(C)CC2C(=O)c2ccc(F)cc2)cc1Cl (stereo not given)	i	i	0.92	i	i	i
Clc1ccc(CNCCc2ccc3c(c2)OCO3)cc1	i	i	-8.8*	i	i	i
O=c1nc(/C=C/c2ccc(Cl)cc2Cl)cc(C(F)(F)F)[nH]1	i	i	-1.8	i	i	i
CCOc1cc(CNCCc2c[nH]c3ccccc23)cc(Cl)c1OCC	46*	i	-7.6*	i	i	i
Cc1cccc(-n2c(/C=C/c3ccccn3)nc3ccccc3c2=O)c1	i	i	2.1	i	i	i
CN(C)CCN(C(=O)COc1ccc(Cl)cc1)c1nc2cc3c(cc2s1)OCO3	i	i	0.42	i	i	i
CN/C=C(/Cl)P(=O)(OC(C)C)OC(C)C	i	i	0.72	i	i	i
CCC1=Nc2cc(C(=O)N3CCC4(CC3)OCCO4)ccc2Sc2ccc(Br)cc21	i	i	0.68	i	i	i
Cc1cccc(-n2c(C)nc3ccc(Cl)cc3c2=O)c1	i	i	0.05	i	i	i
CCOC(=O)c1[nH]c2ccc(OC)cc2c1C(SCC(=O)O)c1ccc(C(F)(F)F)cc1 (stereo not given)	i	i	2.1	i	i	i
CC/C(=N\Nc1ccccc1)c1c(O)n(C)c(=O)n(C)c1=O	i	13*	-3.5	-6*	i	i
Brc1ccc2c(c1)C(OC1CN3CCC1CC3)c1ccccc1CS2 (stereo not given)	i	29*	-8.9*	i	i	i
CCOc1c(Cl)cc(CNCCc2c[nH]c3ccccc23)cc1OC	53*	i	-1.7	i	i	i
Clc1ccc(C[n+]2c(-c3ccccc3)cc(-c3ccccc3)cc2-c2ccccc2)cc1	i	i	-13*	i	i	-5.2*
CCOc1cc(CNCCc2ccccc2F)ccc1OC	i	i	-0.07	i	i	i
SMILES	TRPC4 act	TRPC4 potent	Kir21 inh	TRPC4 block	TRPC6 act	TRPC6 inh
Oc1ccccc1-[n+]1c(-c2ccccc2)cc(-c2ccccc2)c(O)c1-c1ccccc1	i	i	-0.82	i	i	i
Fc1ccccc1CNCCc1c[nH]c2ccccc12	i	i	-0.86	i	i	i
CCOC(=O)c1c(C)n(Cc2ccccc2)c2ccc(OCC(O)CNC(C)(C)C)cc12 (stereo not given)	i	i	-1	i	i	i
O=c1c2ccccc2nc(-c2ccccc2Cl)n1-c1cccc(O)c1	i	i	0.54	i	i	i
COc1ccc2c(c1O)[C@]13CCN(C)[C@H](C2)[C@@H]1CCC(=O)C3	114*	i	0.59	i	i	i
COc1ccc(-n2c(C)nc3ccccc3c2=O)c([N+](=O)[O-])c1	i	i	0.22	i	i	i
C[n+]1c(-c2ccccc2)cc(-c2ccc(O)cc2)cc1-c1ccccc1	i	i	-0.46	i	i	i
COc1ccc(CC(C)NCCC(c2ccccc2)c2ccccc2)cc1 (stereo not given)	i	i	-3.1	i	i	i
CCC(=O)OC1(c2ccccc2)CCN(C)CC1C (stereo not given)	i	i	-1.1	i	i	i
O=C(CCCc1ccccc1)NCCc1cnc[nH]1	143*	i	-0.45	i	i	i
CC(Cc1ccccc1)N1C(=O)c2ccccc2C1=O (stereo not given)	i	i	-3.1	i	i	i
Cc1cc(NC(=O)CCl)on1	i	i	-1	i	i	i
CCC(=O)OC1(c2cccc(C)c2)CC(C)N(C)CC1C (stereo not given)	68*	i	-1.9	i	i	i
COc1ccc(Br)cc1CNCCc1ccc2c(c1)OCO2	i	i	-4.5*	i	i	i
COc1ccc(SCC2CN(C)CCC2c2ccc(F)cc2)cc1 (stereo not given)	i	i	-4.8*	i	i	i
O=C(c1cccc2ccccc12)C1CCCN(C2CCC2)C1 (stereo not given)	i	10*	-1.6	i	i	i
COc1ccccc1NC(=O)c1cn(CCC#N)nc1-c1cccc(Cl)c1	i	i	-0.84	i	i	i
CN1CCN(Cc2cc(C(C)(C)C)c(O)c(C(C)(C)C)c2)CC1	i	11*	0.59	i	i	i
CN(C)CCn1cnc2ccccc21	i	15*	0.54	i	i	i
COc1cc(CNCCc2ccc3c(c2)OCO3)ccc1O	i	i	0.87	i	i	i

Screens: PubChem BioAssay, Johns Hopkins Ion Channel Center
